Experimental data published in ChEMBL document CHEMBL4038301 (J Med Chem, 2017).
One block for each compound: values may come before it.

Tests used:
[1] = Ratio of drug level in Sprague-Dawley rat brain to plasma at 10 mg/kg, po after 1 hr post dose by LC/MS/MS analysis; type: ADME, organism-based
[2] = system: Brain; experiment: Unbound drug level in Sprague-Dawley rat brain at 10 mg/kg, po after 1 hr post dose by LC/MS/MS analysis; type: ADME, organism-based; conditions: in vivo
[3] = Total plasma concentration in Sprague-Dawley rat at 10 mg/kg, po after 1 hr post dose by LC/MS/MS analysis; type: ADME, organism-based
[4] = Total drug level in Sprague-Dawley rat brain at 10 mg/kg, po after 1 hr post dose by LC/MS/MS analysis; type: ADME, organism-based; conditions: read-out: Drug uptake
[5] = Ratio of unbound drug level in Sprague-Dawley rat brain to plasma at 10 mg/kg, po after 1 hr post dose by LC/MS/MS analysis; type: ADME, organism-based
[6] = system: Plasma; experiment: Unbound plasma concentration in Sprague-Dawley rat at 10 mg/kg, po after 1 hr post dose by LC/MS/MS analysis; type: ADME, organism-based; conditions: in vivo
[7] = system: Rattus norvegicus; experiment: Volume of distribution at steady state in Sprague-Dawley rat at 1 mg/kg, iv up to 24 hrs post dose by LC/MS/MS Analysis; type: ADME, organism-based; conditions: in vivo
Outline: (§1)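 Male Sprague–Dawley rats (250–350 g, n=2), dual-cannulated (carotid artery and jugular vein). Dosed 1.0 mg/kg IV into the jugular vein in 10% ethanol, 50–70% PEG 400 and 20–40% saline.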

[8] = system: Rattus norvegicus; experiment: MRT in Sprague-Dawley rat at 1 mg/kg, iv up to 24 hrs post dose by LC/MS/MS analysis; type: ADME, organism-based; conditions: in vivo
[9] = system: Rattus norvegicus; experiment: Terminal half life in Sprague-Dawley rat at 1 mg/kg, iv up to 24 hrs post dose by LC/MS/MS analysis; type: ADME, organism-based; conditions: in vivo; outline: as §1
[10] = system: Cynomolgus monkey; experiment: Oral bioavailability in cynomolgus monkey at 5 mg/kg administered via nasogastric gavage up to 24 hrs by LC/MS/MS analysis; type: ADME, organism-based, Macaca fascicularis; conditions: in vivo
[11] = system: Cynomolgus monkey; experiment: Cmax in cynomolgus monkey at 5 mg/kg administered via nasogastric gavage up to 24 hrs by LC/MS/MS analysis; type: ADME, organism-based, Macaca fascicularis; design: dose 5 mg/kg, route nasogastric; conditions: in vivo, po
[12] = system: Rattus norvegicus; experiment: Cmax in Sprague-Dawley rat at 10 mg/kg, administered via nasogastric gavage up to 24 hrs by LC/MS/MS analysis; type: ADME, organism-based; design: dose 10 mg/kg, route nasogastric; conditions: in vivo, po
[13] = (§2) Terminal half life in cynomolgus monkey at 0.5 mg/kg, iv up to 24 hrs by LC/MS/MS analysis; type: ADME, organism-based, Macaca fascicularis; conditions: in vivo, read-out: beta t1/2
[14] = system: Rattus norvegicus; experiment: AUC in Sprague-Dawley rat at 10 mg/kg, administered via nasogastric gavage up to 24 hrs by LC/MS/MS analysis; type: ADME, organism-based; design: time < 24 hr, dose 10 mg/kg, route nasogastric; conditions: in vivo, po
[15] = system: Rattus norvegicus; experiment: Oral bioavailability in Sprague-Dawley rat at 10 mg/kg, administered via nasogastric gavage up to 24 hrs by LC/MS/MS analysis; type: ADME, organism-based; conditions: in vivo
[16] = Plasma clearance in cynomolgus monkey at 0.5 mg/kg, iv up to 24 hrs by LC/MS/MS analysis; type: ADME, organism-based, Macaca fascicularis
[17] = system: Rattus norvegicus; experiment: Tmax in Sprague-Dawley rat at 10 mg/kg administered via nasogastric gavage up to 24 hrs by LC/MS/MS analysis; type: ADME, organism-based; conditions: in vivo, po
[18] = system: Cynomolgus monkey; experiment: AUC in cynomolgus monkey at 5 mg/kg administered via nasogastric gavage up to 24 hrs by LC/MS/MS analysis; type: ADME, organism-based, Macaca fascicularis; design: dose 5 mg/kg, time < 24 hr, route nasogastric; conditions: in vivo, po
[19] = system: Cynomolgus monkey; experiment: MRT in cynomolgus monkey at 0.5 mg/kg, iv up to 24 hrs by LC/MS/MS analysis; type: ADME, organism-based, Macaca fascicularis; conditions: in vivo
[20] = Apparent permeability across apical to basolateral side in MDCK cells expressing human MDR1 at 2 uM after 30 mins by LC-MS/MS; type: ADME, cell-based, Canis lupus familiaris; conditions: dog, 0.5 h
[21] = system: Brain; experiment: Unbound concentration in Harlan CD1 mouse brain at 3 mg/kg, ip at 15 mins by equilibrium dialysis method; type: ADME, organism-based; conditions: in vivo
[22] = Intrinsic clearance in human cryopreserved hepatocytes assessed per million cells at 5 uM measured after 15 to 120 mins by LC/MS/MS analysis; type: ADME, cell-based, Hepatocyte
Outline: (§3)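 Pooled human cryopreserved hepatocytes (19 donors, mixed gender), thawed and resuspended in KHB. Compound 5 µM final, shaken at 37 °C. Aliquots quenched in acetonitrile with carbamazepine at 0, 15, 30, 60 and 120 min. Percent parent remaining measured by LC/MS/MS. Midazolam served as positive control.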

[23] = Half life in human cryopreserved hepatocytes at 5 uM measured by LC/MS/MS analysis; type: ADME, cell-based, Hepatocyte; outline: as §3
[24] = Apparent permeability across basolateral to apical side in MDCK cells expressing human MDR1 at 2 uM after 30 mins by LC-MS/MS; type: ADME, cell-based, Canis lupus familiaris; conditions: dog, 0.5 h
[25] = Drug level in Harlan CD1 mouse brain at 3 mg/kg, ip at 15 mins; type: ADME, organism-based; conditions: read-out: Drug uptake
[26] = system: Cynomolgus monkey; experiment: as §2; type: ADME, organism-based, Macaca fascicularis; conditions: in vivo, 24 h
[27] = Drug metabolism in cynomolgus monkey hepatic S9 fraction assessed as AO-mediated metabolite formation by LC/MS analysis; type: ADME, Macaca fascicularis, Liver
[28] = Apparent permeability across apical to basolateral side in human Caco2 cells at 2 uM after 10 mins by LC-MS/MS; type: ADME, cell-based; conditions: caco-2, 10 min
[29] = Plasma clearance in cynomolgus monkey at 0.2 mg/kg, iv up to 24 hrs by LC/MS/MS analysis; type: ADME, organism-based, Macaca fascicularis

SMILES: Cc1cc(Oc2cnc(C)nc2)cc(C(=O)Nc2ccc(F)cn2)n1
- BPR [1]: 0.67
- Drug uptake(free) [2]: 142 nM
- concentration at 1 h [3]: 4820 nM
- concentration at 1 h [4]: 3220 nM
- K(p,uu,brain) [5]: 0.36
- Cp(f) [6]: 390 nM
- Vdss [7]: 1.2 L/kg
- MRT [8]: 3.18 h
- beta t1/2 [9]: 3.82 h

SMILES: CCc1cccc(NC(=O)c2cc(Oc3cncnc3)cc(C)n2)n1
- Vdss [7]: 6.6 L/kg
- MRT [8]: 1.33 h
- beta t1/2 [9]: 6.73 h

SMILES: Cc1cccc(NC(=O)c2cc(Oc3cncc(F)c3)cc(C)n2)n1
- Vdss [7]: 4.5 L/kg
- MRT [8]: 2 h
- beta t1/2 [9]: 4.47 h

SMILES: Cc1cccc(NC(=O)c2cc(Oc3cncnc3)cc(C)n2)n1
- Vdss [7]: 1.6 L/kg
- MRT [8]: 0.65 h
- beta t1/2 [9]: 1.75 h

The remaining lines, values ahead:

- Drug uptake(free) [2]: 31.6 nM
- F [10]: 35%
- Cmax [11]: 1360 nM
- Cmax [12]: 3330 nM
- half-life [13]: 9.38 h
- AUC [14]: 38 µM·h
- F [15]: 71%
- clearance [16]: 13.3 mL/min/kg
- K(p,uu,brain) [5]: 0.82
- Tmax [17]: 1.5 h
- AUC [18]: 6.43 µM·h
- MRT [19]: 5.05 h
- Cp(f) [6]: 38.6 nM
- Vdss [7]: 1.9 L/kg
- MRT [8]: 3.47 h
- beta t1/2 [9]: 4.68 h
SMILES: Cc1cc(Oc2cncc(F)c2)cc(C(=O)Nc2ccc(F)cn2)n1

- Papp [20]: 6.2 ×10⁻⁶ cm/s
- Drug uptake(free) [21]: 115 nM
- CLH [22]: 1.43 µL/min
- t1/2 [23]: 5.37 h
- Drug uptake(free) [2]: 201 nM
- concentration at 1 h [3]: 3000 nM
- Papp [24]: 7.2 ×10⁻⁶ cm/s
- F [10]: 44%
- concentration at […] [25]: 1480 nM
- Cmax [11]: 1720 nM
- Cmax [12]: 4340 nM
- beta t1/2 [26]: 5.03 h
- AUC [14]: 14.6 µM·h
- F [15]: 53%
- concentration at 1 h [4]: 2580 nM
- clearance [16]: 15.5 mL/min/kg
- Drug metabolism [27]: Metabolite_Detected
- Tmax [17]: 0.5 h
- Papp [28]: 6.5 ×10⁻⁶ cm/s
- AUC [18]: 7.32 µM·h
- MRT [19]: 2.72 h
- Cp(f) [6]: 318 nM
- Vdss [7]: 1.8 L/kg
- MRT [8]: 1.55 h
- beta t1/2 [9]: 6.5 h
SMILES: Cc1cc(Oc2cncnc2)cc(C(=O)Nc2ccc(F)cn2)n1

- F [15]: < 5%
- clearance [29]: 24 mL/min/kg
SMILES: Cc1csc(NC(=O)c2cc(F)cc(Oc3cncnc3)c2)n1

- Vdss [7]: 11 L/kg
- MRT [8]: 2.62 h
- beta t1/2 [9]: 1.37 h
SMILES: Cc1cc(Oc2cncc(F)c2)cc(C(=O)Nc2cccc(F)n2)n1
